These results are taken from ChEMBL document CHEMBL1124357, “The xanthene-9-spiro-4'-piperidine nucleus as a probe for opiate activity” (J Med Chem, 1989).

As usually defined, the IC50 is the concentration that inhibits the measured activity by half. A lower IC50 goes with greater potency.

The species named for one experiment is Cavia porcellus. As to the kind of experiment: Relative potency to that of normorphine in the electrically stimulated Guinea pig ileum test. It is filed as functional. The method in brief: (§1)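 Electrically evoked twitch of guinea pig tissue. IC50, the concentration giving 50% inhibition of the twitch, was calculated by linear regression. Potency was expressed relative to normorphine assayed on the same tissues.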
For the molecule `CN1CCC2(CC1)c1ccccc1Oc1c(CO)cccc12`, the Relative potency is listed as 0.004. Still for that read-out and setting: the value for `CN1CCC2(CC1)c1cccc(O)c1Oc1cccc(Cl)c12` was 0.031. Still for that read-out and setting: next, `c1ccc(NCCN2CCC3(CC2)c2ccccc2Oc2ccccc23)cc1`: 3.5; `COc1cccc2c1C1(CCN(C)CC1)c1cccc(O)c1O2`: 0.094. The same measure, in the same setting: next, `CN1CCC2(CC1)c1ccccc1Oc1c(S)cccc12`: 0.001; `CN1CCC2(CC1)c1ccccc1Oc1c(N)cccc12`: 0.055; `CC(=O)Nc1cccc2c1Oc1ccccc1C21CCN(C)CC1`: 0.008.

For the molecule `Cc1cccc2c1C1(CCN(C)CC1)c1cccc(O)c1O2`, the Relative potency turned out to be 0.237. Take `CC(=O)Oc1cccc2c1Oc1ccccc1C21CCN(C)CC1`: the Relative potency amounted to 1. Same read-out and setting: next, `CN1CCC2(CC1)c1ccccc1Oc1c(O)cccc12`: 0.175; `CN1CCC2(CC1)c1cccc(O)c1Oc1cccc(F)c12`: 0.16; `CCC(=O)C(CC(C)N(C)C)(c1ccccc1)c1ccccc1` (stereo not drawn) [METHADONE]: 0.91.

A further experiment is filed under the species Cavia porcellus. Kind of experiment: Concentration to produce 50%inhibition of the electrically evoked twitch in guinea pig. The experiment is classed as functional. In short, it runs like this:
as §1
With `Oc1ccc2c3c1O[C@H]1[C@@H](O)C=C[C@H]4[C@@H](C2)NCC[C@@]341` [NORMORPHINE], the midpoint of inhibition, the IC50, lay at 31.3 nM.
